Screening results (PubChem BioAssay)
Shown are actives, neighbours in structure and some others; about 1.7% of the full set was active somewhere.
LMPTP inh: blocks human LMPTP phosphatase; inhibition, % at 20 µM; AID 651560; actives 0.22% (n = 360,000); P24666; recombinant LMPTP-A, OMFP fluorogenic substrate, fluorescence intensity;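 active means compounds that cut the enzyme signal by at least half of the control window in the single-dose screen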
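Test system: LMPTP-A, protein tyrosine phosphatase of low molecular weight; Input: 0.625 nM enzyme; Incubation: 50 min dark incubation at room temperature; Signal: endpoint fluorescence intensity from OMFP dephosphorylation; Read-out basis: % inhibition versus control wells.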
Scp1 inh: blocks human Scp-1 phosphatase activity | Recombinant Scp1, phosphopeptide, malachite green phosphate absorbance | inhibition, % at 20 µM | actives 0.88% (n = 340,000) | AID 493091;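 active means inhibition above about 50% at 20 µM, limit read from the data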
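Times: enzyme reaction 45 min at room temperature, colour 5 min, stabilisation 30 min. Material: SCP-1 catalytic fragment, aa 76-261. Medium: Acidic Tris acetate buffer with magnesium and detergent. Signal: colorimetric free-phosphate detection, absorbance 630 nm. Read-out basis: % inhibition of SCP-1 phosphate liberation. Reagent: Phosphorylated 17-residue peptide substrate.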
SUMO1-SIM PPI: modulators of human SUMO1-mediated protein-protein interactions; P63165; SUMO1 binding to a labelled peptide, TR-FRET, 1 h; inhibition, % at 20 µM; actives 0.33% (n = 360,000); AID 602429; in the data active means inhibition above about 37%
DNMT1 block: inhibitors of human DNMT1 | P26358 | DNMT1 molecular beacon, Hinp1I cleavage, fluorescence | inhibition (reported as % activation of signal), % at 10 µM | actives 0.83% (n = 360,000); in the data active means inhibition above about 50%
Target sequence (P26358 504-1616 limits assumed): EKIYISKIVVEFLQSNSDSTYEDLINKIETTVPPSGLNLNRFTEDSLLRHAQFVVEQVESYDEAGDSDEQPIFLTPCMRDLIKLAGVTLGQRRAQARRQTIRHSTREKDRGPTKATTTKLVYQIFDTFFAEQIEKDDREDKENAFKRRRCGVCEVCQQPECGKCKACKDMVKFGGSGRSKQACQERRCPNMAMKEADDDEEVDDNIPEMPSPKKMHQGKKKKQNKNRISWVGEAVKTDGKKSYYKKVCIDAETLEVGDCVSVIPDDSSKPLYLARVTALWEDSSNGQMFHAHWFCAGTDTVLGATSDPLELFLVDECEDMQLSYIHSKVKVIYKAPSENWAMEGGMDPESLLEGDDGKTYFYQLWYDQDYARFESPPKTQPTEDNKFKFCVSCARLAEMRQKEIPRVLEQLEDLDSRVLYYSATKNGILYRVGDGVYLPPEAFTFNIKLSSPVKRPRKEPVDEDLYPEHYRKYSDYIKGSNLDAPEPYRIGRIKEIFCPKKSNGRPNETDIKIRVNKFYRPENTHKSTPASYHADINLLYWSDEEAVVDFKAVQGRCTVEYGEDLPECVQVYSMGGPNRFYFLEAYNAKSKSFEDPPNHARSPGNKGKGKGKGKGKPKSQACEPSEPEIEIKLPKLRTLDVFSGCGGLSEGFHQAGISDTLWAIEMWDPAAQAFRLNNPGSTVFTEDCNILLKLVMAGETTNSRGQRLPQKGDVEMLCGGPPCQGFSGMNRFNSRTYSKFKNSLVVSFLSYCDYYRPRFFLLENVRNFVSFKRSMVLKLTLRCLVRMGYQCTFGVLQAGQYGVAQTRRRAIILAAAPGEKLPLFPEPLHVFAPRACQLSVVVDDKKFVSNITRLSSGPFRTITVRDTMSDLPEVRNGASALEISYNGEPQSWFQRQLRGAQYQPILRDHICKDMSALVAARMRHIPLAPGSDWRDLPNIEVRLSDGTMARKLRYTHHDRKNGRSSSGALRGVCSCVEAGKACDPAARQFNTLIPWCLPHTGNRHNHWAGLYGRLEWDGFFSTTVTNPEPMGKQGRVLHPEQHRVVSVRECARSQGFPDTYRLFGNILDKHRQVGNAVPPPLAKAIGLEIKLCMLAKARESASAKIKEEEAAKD
STEP block: blocks human striatal-enriched tyrosine phosphatase. P54829. recombinant STEP, OMFP fluorogenic substrate, fluorescence. inhibition, % at 20 µM. actives 0.25% (n = 360,000). AID 588621;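 active means inhibition at 20 µM, scaled per plate between control wells, above about 37%, limit read from the data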
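Material: STEP (striatal-enriched tyrosine phosphatase) enzyme, cell-free | Medium: 50 mM Bis-Tris pH 6.0 with 2.5 mM DTT and 0.005% Tween 20 | Read-out: Percent inhibition scaled to no-enzyme and uninhibited-enzyme controls, plate-pattern corrected | Signal: Fluorescence read at 480 nm ex / 540 nm em | Times: 20 min reaction, room temperature, in the dark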
Each line names hits and unclear results; the compound was inactive in the other large screens; ! = a repeat was not active.

O=C1C(Cl)=C(N2CCCCC2)C(=O)C(Cl)=C1c1cnc(N2CCCCC2)s1	DNMT1 block 84
O=c1cc(CN2CCCCCCC2)c2ccccc2o1	LMPTP inh 53 (no result: Scp1 inh)
CCOC(=O)C(=NO)C1=CSC2=NNC(C)(C)N12	none (no result: Scp1 inh)
Cc1ccc(S(=O)(=O)Nc2ccc3c(c2)C(=O)N([C@@H](C)CO)C[C@@H](C)[C@@H](CN(C)S(=O)(=O)c2ccccc2)OCCCC[C@H](C)O3)cc1	SUMO1-SIM PPI 43 (no result: Scp1 inh)
Cc1ccc(C(=O)N/C(=C\c2cccs2)C(=O)NCC2CCCO2)cc1C (stereo unspecified)	none
Cc1ccc(-n2nnnc2SCC(=O)Nc2ccc3c(c2)OCCO3)cc1C	none
O=c1c2c3nc4ccccc4nc3n(Cc3ccccc3)c2ncn1Cc1ccco1	LMPTP inh 62
CC[N+](CC)(CC)CCOc1cccc(OCC[N+](CC)(CC)CC)c1OCC[N+](CC)(CC)CC	Scp1 inh 96
O=C(CCc1nnc2n(Cc3ccc(Cl)cc3)c(=O)c3ccccc3n12)N1CCN(c2ccccn2)CC1	LMPTP inh 64
Nc1ccc2ncccc2c1N	SUMO1-SIM PPI 45
Cc1ccc(-c2nn3c(C)nnc3s2)cc1NC(=O)c1ccc(-c2cccc(Cl)c2)o1	none
O=c1c2cc(Cl)ccc2nc(-c2ccc(Cl)c(Cl)c2)n1O	LMPTP inh 54.4
COc1ccc(OCC(=O)Nc2nnc(S(=O)(=O)N3CCCCCC3)s2)cc1	none
CC1=C(C#N)c2nc(N)c(C#N)c(C)c2/C1=C\c1ccc(-c2ccccc2C(=O)O)o1	Scp1 inh 63, DNMT1 block 62
Cc1cccc(-n2cnc(C(=O)NNC(=S)Nc3ccc(Cl)cc3)c2)n1	none
Cc1ccc(CNC(=O)Cn2cnc(C(=O)Nc3ccc(C)c(C)c3)n2)o1	none
O=C(O)c1c[nH]c2ccc(S(=O)(=O)N3CCN(c4ccc(F)cc4)CC3)cc2c1=O	LMPTP inh 59, STEP block 76
Cc1cccc(/C=N\NC(=O)c2ccc(Cl)cc2)c1O	Scp1 inh 95.1
COc1ccc2c(CC(=O)Nc3ccc4nc(N5CCOCC5)sc4c3)coc2c1	none (no result: Scp1 inh)
CC(=O)c1ccc(NC(=O)c2ccc(CNc3c(N4CCCC4)c(=O)c3=O)cc2)cc1	none
CC(C)c1ccc(S(=O)(=O)N2CCN(CC(=O)Nc3ccc(Cl)cc3F)CC2)cc1	none
Cc1cccn2c(=O)c(/C=N/O)c(Nc3ccccc3F)nc12	SUMO1-SIM PPI 52
CC1=NOC(=O)/C1=C/c1ccc(-c2ccc(Cl)cc2)o1	none (no result: Scp1 inh)
Cn1nc(C(=O)OCC(=O)c2ccc(Cl)cc2)c2ccccc2c1=O	none
Cc1ccc(S(=O)(=O)NCCN2CCNC2=O)cc1	none
O=[N+]([O-])c1c(Nc2ccc(O)cc2)cc(Cl)c2nonc12	STEP block 48.6
CNc1cnc(-c2ccc(F)c(F)c2F)cn1	none (no result: Scp1 inh)
O=C(CSc1n[nH]c(-c2ccncc2)n1)Nc1ccc(Br)cc1	none
COc1ccc(CN2CC(C(=O)NCc3ccccn3)CC2=O)cc1 (stereo unspecified)	none
O=C(COC(=O)c1ccc(S(=O)(=O)NCc2ccco2)cc1)NCc1ccccc1	none
CC1(C(=O)NS(=O)(=O)C2CC2)CCN(C(=O)c2c(F)cccc2F)C1 (stereo unspecified)	none (no result: Scp1 inh)
COc1ccc(NC(=O)COC(=O)c2ccc(S(=O)(=O)N3CC(C)CC(C)C3)cc2)cc1OC (stereo unspecified)	none (no result: Scp1 inh)
Cn1c(CCN2CCN(c3ccccn3)CC2)nc2cc(NC(=O)COc3ccc([N+](=O)[O-])cc3)ccc21	LMPTP inh 71
CC(C(=O)O)N1C(=O)/C(=C/C=C/c2ccco2)SC1=S (stereo unspecified)	LMPTP inh 78, Scp1 inh 79, SUMO1-SIM PPI 100, DNMT1 block 83, STEP block 99
CC(C)C[C@@H](CN1CCC[C@H]1CN1C(=O)C(=O)NC[C@@H]1Cc1ccccc1)N1C[C@H](Cc2ccc(O)cc2)N(CC2CCCCCC2)C(=O)C1=O	none (no result: Scp1 inh, DNMT1 block, STEP block)
Cc1ccc(C)c(N(C(=O)Cn2nnc(-c3cccs3)n2)C(C(=O)NC2CCCC2)c2ccncc2)c1 (stereo unspecified)	none
COc1cc(NC(=O)CSc2ncnc3sc4c(c23)CCCC4)c(C(=O)O)cc1OC	STEP block 96
O=Nc1c(O)ccc2cc(S(=O)(=O)O)ccc12	none
